Converted amounts (≈) assume the structure as drawn.
How the values were obtained:
[1] = molecular target: T1, Inosine-5'-monophosphate dehydrogenase 2 (Homo sapiens, UniProt P12268); assay: Inhibition of IMPDH2 at 30 uM
[2] = molecular target: T1, Inosine-5'-monophosphate dehydrogenase 2; assay: Inhibition of IMPDH2
[3] = Apparent permeability in Caco-2 cell from apical to basolateral; format: ADME, cell-based; conditions: human
How it was run: (§1)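 Caco-2 monolayers (10-21 day culture, passage 30-40), confluence confirmed by TEER; medium replaced by HBSS pH 7.4. Test compound 1 µM, cassetted with 2 reference compounds (10 µM), added apically or basolaterally (n = 4); 2 h at 37 °C, 5% CO2. Receiver side analysed by LC-MSMS; Papp normalised to the known Papps of the reference compounds.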

[4] = Distribution coefficient Log D of compound at pH 7.4; format: physicochemical; conditions: octanol/water
How it was run: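 Compound (1–2 mg) shaken for 1 h at 750 osc/min with octanol and pH 7.4 phosphate buffer (0.1 M KH2PO4/NaOH), each presaturated with the other for 18 h. Both layers filtered through 0.2 µm PTFE and analysed by HPLC. Log D taken as log of normalised peak area in octanol over that in buffer.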

[5] = Apparent permeability in Caco-2 cell from basolateral to apical; format: ADME, cell-based; conditions: human; how it was run: as §1
[6] = system: PBMC; assay: Antiproliferative activity against PBMC; format: functional, cell-based; conditions: Homo sapiens
[7] = Aqueous solubility at pH 5; format: physicochemical
How it was run: (§2)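 Solid compound (0.5 mg) shaken in 150 mM phosphate buffer at room temperature for 90 min, then filtered. Filtrate concentration measured by HPLC (UV 254 nm) against a three-point calibration curve made from DMSO stocks. Done in duplicate at pH 7.4 and pH 5.0.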

[8] = Aqueous solubility at pH 7.4; format: physicochemical; how it was run: as §2

With `O=C(Nc1ccccc1)Nc1ccc2c(-c3ccncc3)c[nH]c2c1` the IC50 [1] was “Not Active”.
With `Cc1[nH]c2cc(NS(=O)(=O)c3ccccc3)ccc2c1-c1ccncc1` the IC50 [2] was 0.222 µM.
`CNOC(=O)Nc1ccc2c(C#N)cn(C)c2c1` showed an IC50 [2] of 4.04 µM.
Work on `Cn1cc(C#N)c2ccc(NS(=O)(=O)c3ccccc3)cc21` yielded an IC50 [2] of 7.68 µM.
For `Cn1cc(C#N)c2ccccc21`, the Papp A→B [3] was 36.7 ×10⁻⁶ cm/s, the logD [4] was 2.3 and the Papp B→A [5] was 37.4 ×10⁻⁶ cm/s.
`O=S(=O)(Nc1ccc2c(-c3ccncc3)c[nH]c2c1)c1ccccc1` gave an IC50 [6] of 14 µM, a solubility [7] of 8 µg/mL (≈ 22.9 µM) and a Papp A→B [3] of 6.5 ×10⁻⁶ cm/s. The logD [4] was 2.01, the Papp B→A [5] was 9.3 ×10⁻⁶ cm/s and the IC50 [2] was 0.364 µM.
For `c1ccc2c(-c3ccncc3)c[nH]c2c1`, the IC50 [6] was 28 µM, the Papp A→B [3] was 26.2 ×10⁻⁶ cm/s and the logD [4] was 2.81. The Papp B→A [5] was 23.9 ×10⁻⁶ cm/s.
`CONC(=O)Nc1ccc2c(-c3ccncc3)c[nH]c2c1` showed an IC50 [2] of 1.11 µM.
With `Cn1cc(C#N)c2ccc(NC(=O)Nc3ccccc3)cc21` the IC50 [6] was 14 µM and the IC50 [2] was 0.722 µM.
With `N#Cc1c[nH]c2cc(N)ccc12` the IC50 [1] was “Not Active”.
For `CN(C(=O)Nc1ccc2c(C#N)cn(C)c2c1)c1ccccc1`, the IC50 [2] was 17 µM.
With `CCn1cc(C#N)c2ccc(NS(=O)(=O)Cc3ccccc3)cc21` the IC50 [1] was “Not Active”.
With `CN(C(=O)Nc1cccc2c(-c3ccncc3)c[nH]c12)c1ccccc1` the IC50 [2] was 19.5 µM.
`CN(C(=O)Nc1ccc2c(-c3ccncc3)c[nH]c2c1)c1ccccc1` showed an IC50 [6] of 12 µM, a solubility [7] of 42 µg/mL (≈ 123 µM) and a Papp A→B [3] of 14.3 ×10⁻⁶ cm/s. The logD [4] was 2.93, the Papp B→A [5] was 6.7 ×10⁻⁶ cm/s and the IC50 [2] was 0.084 µM.
Molecule `O=C(NOCc1ccccc1)Nc1cccc2c(-c3ccncc3)c[nH]c12` has an IC50 [2] of 1.36 µM.
In the case of `Cn1cc(C#N)c2ccc(NS(=O)(=O)Cc3ccccc3)cc21`, the IC50 [2] is reported as 21 µM.
`N#Cc1c[nH]c2cc(Nc3nc4ccccc4o3)ccc12` showed an Inhibition [1] of 48%.
With `O=S(=O)(Nc1cccc2c(-c3ccncc3)c[nH]c12)c1ccccc1` the IC50 [2] was 6.21 µM.
`CCOC(=O)c1ccc2c(-c3ccncc3)c[nH]c2c1` showed an IC50 [2] of 0.586 µM.
`Cn1cc(C#N)c2cccc(Nc3nc4ccccc4o3)c21` showed an IC50 [2] of 58.4 µM.
Molecule `c1ccc(-c2ccc3c(-c4ccncc4)c[nH]c3c2)cc1` has an IC50 [6] of 10 µM and an IC50 [2] of 0.456 µM.
For `N#Cc1c[nH]c2c(OCc3ccccc3)cccc12`, the IC50 [1] was “Not Active”.
Work on `Cc1[nH]c2cc(NC(=O)N(C)c3ccccc3)ccc2c1-c1ccncc1` yielded an IC50 [2] of 0.128 µM.
Work on `Cn1cc(C#N)c2ccc(NC(=O)NOCc3ccccc3)cc21` yielded an IC50 [6] of 17 µM, a solubility [7] of 4.5 µg/mL (≈ 14 µM) and a solubility [8] of 4 µg/mL (≈ 12.5 µM). The Papp A→B [3] was 19.3 ×10⁻⁶ cm/s, the logD [4] was 2.74 and the Papp B→A [5] was 19.1 ×10⁻⁶ cm/s. For the same molecule, the IC50 [2] was 1.17 µM.
Work on `CN(C(=O)Nc1ccc2c(C#N)c[nH]c2c1)c1ccccc1` yielded an IC50 [2] of 15.4 µM.
For `CN(C(=O)Nc1cccc2c(C#N)cn(C)c12)c1ccccc1`, the IC50 [2] was 7.85 µM.
`N#Cc1c[nH]c2cc(OCc3ccccc3)ccc12` showed an IC50 [2] of 71.8 µM.
Molecule `O=C(NOCc1ccccc1)Nc1ccc2c(-c3ccncc3)c[nH]c2c1` has an IC50 [6] of 4.6 µM, a solubility [7] of 17.5 µg/mL (≈ 48.8 µM) and a solubility [8] of 3.2 µg/mL (≈ 8.93 µM). The Papp A→B [3] was 6.5 ×10⁻⁶ cm/s, the logD [4] was 3.54 and the Papp B→A [5] was 7.3 ×10⁻⁶ cm/s. It also gave an IC50 [2] of 0.076 µM.
